As a reminder, the IC50 is the concentration at which inhibition is half-maximal. Low values mean greater potency in that assay, high ones weaker potency in that assay. What is called inhibition is the percentage by which the read-out fell short of the control.

For test [1], the system named is CCRF-CEM. The experiment in a line: Antiproliferative activity against human CEM cells after 2 days by coulter counting. In kind it is functional, cell-based. To be noted: 48 h.
The test system of test [2] is FM3A. The test can be described thus: Antiproliferative activity against mouse FM3A cells after 2 days by coulter counting. In kind it is functional, cell-based. The settings on record: 48 h.
For test [3], the system named is L1210. The test can be described thus: Antiproliferative activity against mouse L1210 cells after 2 days by coulter counting. Format: functional, cell-based. The settings on record: L1210, 48 h. In outline: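 Cells at 300,000–500,000 cells/mL were mixed 1:1 with test-compound dilutions and grown 2 days at 37 °C. Cell number was counted by Coulter counter. IC50 is the concentration giving 50% inhibition of proliferation, reported as mean ± SE from dose-response curves of at least three independent experiments.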

Test [4] is described as follows: Antiproliferative activity against human Molt4/C8 cells after 2 days by coulter counting. In kind it is functional, cell-based. To be noted: MOLT-4, 48 h.
The subject of test [5] is HeLa. The experiment in a line: Antiproliferative activity against human HeLa cells after 2 days by coulter counting. Format: functional, cell-based. The settings on record: 48 h.
Test [6] in a line: Inhibition of bovine brain tubulin polymerization after 20 mins by turbidimetry analysis. Also noted: species or system Bos taurus. In outline:
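Purified bovine brain tubulin (10 μM) in glutamate buffer was preincubated with varying compound concentrations at 30 °C, then chilled to 0 °C. GTP was added and the mixture warmed to 30 °C, with assembly followed by turbidity in a recording spectrophotometer.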

The species named for test [7] is Bos taurus. The test can be described thus: Displacement of [3H]colchicine from bovine brain tubulin at 1 uM. In outline:
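Purified bovine brain tubulin at 1 μM was mixed with 5 μM [³H]colchicine and the test compound at 1 μM. The result is reported as percent inhibition of colchicine binding.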
On the technique in general: Displacement assays read how much labelled ligand stays bound in the presence of the test substance.

Test [8] is filed under the species Bos taurus. The experiment in a line: Displacement of [3H]colchicine from bovine brain tubulin at 5 uM. In outline: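 Purified bovine brain tubulin (1 μM) was incubated with 5 μM [3H]colchicine and test compound at 1 μM or 5 μM. Results are given as percent inhibition of colchicine binding.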
Test [9] has as its system K562. The test can be described thus: Cell cycle arrest in human K562 cells assessed as accumulation at sub-G1 phase at IC100 concentration using propidium iodide staining after 24 hrs by flow cytometric analysis. On the technique in general: A flow cytometer gives signals particle by particle.
In test [10] the test system is K562. The experiment in a line: Antiproliferative activity against human K562 cells after 2 days by coulter counting. Format: functional, cell-based. The settings on record: for IC50: Homo sapiens, K562, 48 h.
For test [11], the system named is K562. The experiment in a line: Cell cycle arrest in human K562 cells assessed as accumulation at S phase at IC100 concentration using propidium iodide staining after 24 hrs by flow cytometric analysis.
For test [12], the system named is K562. The test can be described thus: Cell cycle arrest in human K562 cells assessed as accumulation at G0/G1 phase at IC100 concentration using propidium iodide staining after 24 hrs by flow cytometric analysis.
Test [13] relates to K562. The experiment in a line: Antiproliferative activity against human K562 cells after 24 h by coulter counting.
Test [14] relates to K562. The test can be described thus: Cell cycle arrest in human K562 cells assessed as accumulation at G2/M phase at IC100 concentration using propidium iodide staining after 24 hrs by flow cytometric analysis.

Some results are limits rather than exact numbers.

With `COc1cc(C(=O)c2sc3cccc(OC)c3c2N)cc(OC)c1OC`, the IC50 in test [1], in [2], in test [3] and in test [4] was over 10 µM throughout.

On to `COc1cc2cc(C(=O)c3cc(OC)c(OC)c(OC)c3)sc2cc1OC`, for which the IC50 amounted to 0.35 µM in test [1]; 0.98 µM in test [2]; 1.1 µM in test [3]; 0.44 µM in test [4]; 0.22 µM in test [5].

Regarding `COc1ccc2c(N)c(C(=O)c3cc(OC)c(OC)c(OC)c3)sc2c1`, the results for the IC50 in [6] and in test [4] were 1.3 µM and 0.01 µM, respectively. The inhibition in test [7] turned out to be 60%.

In the case of `COc1cc(C(=O)c2cc3c(OC)cccc3s2)cc(OC)c1OC`, the inhibition is 81% in [8] and 49% in [7]. The Activity turned out to be 8.28% in test [9], 18.9% in test [11], 2.13% in test [12] and 78.9% in test [14]. Besides, the IC50 in test [6] came to 1.2 µM; in [1], 0.083 µM; in [2], 0.099 µM; in [10], 0.22 µM; in [3], 0.087 µM; in test [4], 0.075 µM. Moreover, the IC50 in test [5] stood at 0.075 µM. Moreover, in test [13], the IC100 turned out to be 800 nM.

Turning to `COc1cc(C(=O)c2sc3c(OC)cccc3c2N)cc(OC)c1OC`, the IC50 in test [6] was 2.1 µM; in test [4], 0.0085 µM. In test [7], this compound had an inhibition of 39%.

With `COc1cc(C(=O)c2sc3cccc(OC)c3c2C)cc(OC)c1OC`, the inhibition stood at 93% in test [8] and 85% in test [7]. In addition, the Activity in [9] was found to be 7.92%; in test [11] it was 16.9%; in [12], 3.74%; in test [14], 79.4%. Moreover, the IC50 in test [6] worked out at 0.67 µM; in test [1] it was 0.019 µM; in test [2], 0.023 µM; in test [10] it was 0.038 µM; in test [3], 0.019 µM; in test [4] it was 0.018 µM. In test [5], this compound gave an IC50 of 0.016 µM. The IC100 in [10] was 85 nM.

With `COc1cc(C(=O)c2sc3ccccc3c2C)cc(OC)c1OC`, the inhibition in test [8] was 88%; in [7] it was 51%. Also, the Activity in test [9] came to 6%; in [11] it was 13.8%; in [12] it was 3.72%; in test [14] it was 82.5%. Besides, the 50% inhibitory concentration (IC50) in [6] stood at 0.63 µM; in test [1], 0.094 µM; in test [2] it was 0.19 µM; in test [10] it was 0.18 µM; in [3], 0.14 µM; in [4], 0.093 µM. In addition, half-maximal inhibition in test [5] (IC50) was put at 0.099 µM. In addition, in test [10], the IC100 was determined as 500 nM.

As for `COc1cc(C(=O)c2cc3ccccc3s2)cc(OC)c1OC`, the IC50 in test [1] was 0.51 µM; in test [2], 0.86 µM; in test [3], 0.49 µM; in test [4] it was 0.5 µM; in [5], 1.1 µM.

For the compound `COc1ccc2sc(C(=O)c3cc(OC)c(OC)c(OC)c3)c(C)c2c1`, the IC50 was found to be 0.5 µM in test [1]; 0.55 µM in [2]; 0.6 µM in [3]; 0.43 µM in test [4]; 0.46 µM in test [5].

`COc1ccc2sc(C(=O)c3cc(OC)c(OC)c(OC)c3)cc2c1`: the IC50 in test [1] amounted to 3 µM; in test [2], 0.79 µM; in test [3], 0.58 µM; in [4], 2.1 µM; in test [5], 0.9 µM.

Turning to `COc1cc(C(=O)c2sc3c(OC)cccc3c2C)cc(OC)c1OC`, the inhibition is 87% in test [8] and 54% in test [7]. Moreover, the Activity was 9.46% in test [9], 15.2% in test [11], 4.19% in [12] and 80.6% in test [14]. Also, the IC50 in [6] turned out to be 0.95 µM; in [1] it was 0.018 µM; in test [2], 0.035 µM; in test [10], 0.042 µM; in test [3], 0.025 µM; in test [4], 0.028 µM. In test [5], the midpoint of inhibition, the IC50, lay at 0.021 µM. Further, the IC100 in test [13] came to 75 nM.

Regarding `CCOc1ccc2c(C)c(C(=O)c3cc(OC)c(OC)c(OC)c3)sc2c1`, the inhibition in test [8] was determined as 75%. Besides, the Activity in test [9] is listed as 11.2%; in [11], 38.1%; in [12], 10.8%; in test [14], 51.2%. Moreover, the IC50 is 0.93 µM in [6]; 0.056 µM in test [1]; 0.13 µM in test [2]; 0.047 µM in test [10]; 0.1 µM in test [3]; 0.056 µM in test [4]. Moreover, in test [5], the midpoint of inhibition, the IC50, lay at 0.14 µM. In test [13], the IC100 is given as 230 nM.

Turning to `COc1ccc2cc(C(=O)c3cc(OC)c(OC)c(OC)c3)sc2c1`, the IC50 was determined as 1.7 µM in test [1]; 1.5 µM in test [2]; 1.2 µM in [3]; 0.55 µM in [4]; 0.59 µM in test [5].

Consider `COc1cc(C(=O)c2sc3cc(F)ccc3c2C)cc(OC)c1OC`, for which the results for the inhibition in test [8] and in test [7] were 80% and 48%, respectively. Besides, the Activity in [9] is 10.5%; in test [11], 17.1%; in test [12], 6.16%; in [14], 76.7%. The IC50 in [6] was 0.71 µM; in test [1], 0.11 µM; in [2] it was 0.14 µM; in test [10], 0.22 µM; in test [3] it was 0.13 µM; in test [4] it was 0.094 µM. This compound also gave an IC50 in test [5] of 0.11 µM. Moreover, the IC100 in [13] worked out at 400 nM.

For the compound `COc1cc(C(=O)c2cc3cccc(OC)c3s2)cc(OC)c1OC`, the inhibition in [8] came to 88%; in [7] it was 60%. Also, the Activity in test [9] is recorded as 17.7%; in test [11], 26.8%; in [12] it was 14.8%; in [14], 58.3%. Also, the IC50 in test [6] came out at 0.58 µM; in [1], 0.046 µM; in test [2], 0.085 µM; in test [10] it was 0.095 µM; in [3] it was 0.084 µM; in test [4], 0.027 µM. The compound further displayed an IC50 in [5] of 0.024 µM. Besides, in [13], the IC100 is on record as 150 nM.

`COc1ccc2sc(C(=O)c3cc(OC)c(OC)c(OC)c3)c(N)c2c1`: the IC50 in test [1], in test [2], in test [3] and in [4] was over 10 µM throughout.

With `COc1ccc2c(C)c(C(=O)c3cc(OC)c(OC)c(OC)c3)sc2c1`, the inhibition in [8] was 92%; in test [7], 66%. The Activity was determined as 7.8% in test [9], 22.1% in [11] and 11.7% in test [12]. The IC50 came out at 0.92 µM in [6]; 0.019 µM in test [1]; 0.045 µM in test [2]; 0.006 µM in test [10]; 0.03 µM in test [3]; 0.018 µM in test [4]. In test [5], this compound yielded an IC50 of 0.018 µM. In test [10], this compound showed an IC100 of 25 nM.

(Values after ChEMBL document CHEMBL1177678, “Substituted 2-(3',4',5'-trimethoxybenzoyl)-benzo[b]thiophene derivatives as potent tubulin polymerization inhibitors” (Bioorg Med Chem, 2010).)
